Screening data from PubChem.
An excerpt weighted towards active compounds, which were near 1.6% of everything screened.
PAD4 inh: human PAD4 inhibitors, primary screen, biochemical, fluorescence polarization, 1536-well format. recombinant PAD4, RCA probe fluorescence polarization. inhibition, % at 6.36 µM. 330,000 compounds, 0.41% hits. AID 485272, 2010;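 active means percent inhibition above a cutoff equal to the mean of all tested compounds plus 3 SD, cut at about 15% in these data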;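 further: 0% = PAD4 with RCA probe and DMSO and 100% = probe without PAD4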
Fh CTSL1 inh: Fasciola hepatica cathepsin L1 inhibitors, primary screen, counter-screen for PFM18AAP inhibitor project, biochemical, QFRET, fluorogenic peptide substrate; 300,000 compounds, 0.49% hits; recombinant F. hepatica cathepsin L1, Z-Leu-Arg-MCA fluorescence; AID 1906, 2009; inhibition, % at 5.96 µM;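 active means inhibition above the mean of all tested compounds plus 3 SD, set per screening campaign, cut at about 17% in these data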;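 further: 0% = plate median of test compound wells and 100% = 1 µM Z-Phe-Ala-diazomethylketone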
TDP2 absorb: human TDP2 enzyme inhibitors, primary screen, biochemical, epi absorbance, recombinant enzyme; Tyrosyl-DNA phosphodiesterase 2 (Homo sapiens), O95551; T5PNP hydrolysis, p-nitrophenol absorbance 415 nm; inhibition, % at 12.8 µM; 370,000 compounds, 0.34% hits;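 active means inhibition above the mean of all tested compounds plus 3 SD, set per campaign, cut at about 25% in these data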;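 further: 0% = DMSO with enzyme and 100% = buffer with substrate but no TDP2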
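Assay system: Recombinant human TDP2 | Quantity: 120 nM TDP2 per well | Incubation: 2 h at 37 °C | Signal: Epi absorbance | Evaluation: Percent inhibition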
GSTO1 counter: inhibitors of recombinant GSTO1, primary screen, counter-screen for RBBP9 inhibitor project, biochemical, fluorescence polarization | activity-based probe fluorescence polarization | inhibition, % at 5.96 µM | 300,000 compounds, 1.1% hits | AID 1974, 2009;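 active means inhibition above the campaign mean inhibition plus 3 SD, cut at about 35% in these data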;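 further: 0% = GSTO1-1 with DMSO and 100% = wells lacking GSTO1-1 enzyme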
Target sequence (P78417 whole entry, looked up): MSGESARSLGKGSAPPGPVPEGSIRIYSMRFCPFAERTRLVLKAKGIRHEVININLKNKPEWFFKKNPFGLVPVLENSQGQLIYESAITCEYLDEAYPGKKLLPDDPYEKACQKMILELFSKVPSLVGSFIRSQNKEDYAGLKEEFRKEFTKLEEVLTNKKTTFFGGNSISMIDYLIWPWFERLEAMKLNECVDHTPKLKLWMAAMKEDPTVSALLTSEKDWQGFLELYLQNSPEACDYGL
UCH37 inh: inhibitors of human UCH37 deubiquitinase, primary screen, biochemical, Ub-AMC cleavage, fluorescence; inhibition, % (test concentration not listed); Ubiquitin carboxyl-terminal hydrolase isozyme L5 (Homo sapiens), Q9Y5K5; AID 588478, 2011; purified proteasome/UCH37; 330,000 compounds, 0.33% hits;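 active means mean inhibition over replicate wells above about 20%, limit read from the data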;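 further: 0% = compound-free wells with enzyme and 100% = wells lacking proteasome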
Target sequence (Q9Y5K5 whole entry, looked up): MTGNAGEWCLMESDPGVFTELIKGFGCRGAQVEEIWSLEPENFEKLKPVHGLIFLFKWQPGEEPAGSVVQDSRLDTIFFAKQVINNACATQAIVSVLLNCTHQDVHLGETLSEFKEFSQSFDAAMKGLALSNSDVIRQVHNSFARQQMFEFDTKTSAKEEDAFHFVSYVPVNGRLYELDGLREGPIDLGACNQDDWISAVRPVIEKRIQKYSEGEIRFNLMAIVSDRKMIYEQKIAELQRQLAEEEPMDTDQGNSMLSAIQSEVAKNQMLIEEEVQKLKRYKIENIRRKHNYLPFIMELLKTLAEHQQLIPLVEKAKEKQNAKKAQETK
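Test system – human UCH37 enzyme supplied as purified proteasome complex · Incubation – 30 min preincubation with enzyme, 25 min cleavage at room temperature · Detection – AMC fluorescence from Ub-AMC cleavage, excitation 355 nm, emission 460 nm · Benchmarks – no-proteasome wells (full inhibition) and compound-free wells (no inhibition)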
HKDC1 inhibitor: HKDC1 hexokinase inhibitors, primary screen, biochemical, fluorescence, uHTS; Q2TB90; recombinant HKDC1, G6PDH/diaphorase resazurin coupled fluorescence; inhibition, % at 20 µM; 340,000 compounds, 0.16% hits; AID 493160, 2011;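 active means inhibition above about 35% when tested at 20 µM, limit read from the data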;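 further: plate controls were DMSO wells with enzyme for no effect and DMSO wells lacking enzyme for full effect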
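Test system: recombinant HKDC1 (HK5) hexokinase enzyme, produced in-house; Amount: enzyme 5 µg/mL final; Buffer or medium: Tris pH 8.0 buffer with MgCl2, Tween-20, BSA, BME; Reagent: glucose and ATP substrates; Doses: 20 µM test compound, 1% DMSO; Incubation: 90 min reaction incubation at room temperature, dark; Detection: resorufin fluorescence at 613 nm.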
Starred values were filed as active, the others as inactive; . = no result shown.

SMILES	PAD4 inh	Fh CTSL1 inh	TDP2 absorb	GSTO1 counter	UCH37 inh	HKDC1 inhibitor
O=C(Cn1nc2n(c1=O)-c1ccccc1SC2)NN=Cc1ccncc1	.	.	.	.	7	.
CC(C)N1CC=C2C(C#N)=C(N)C(C#N)(C#N)[C@H](c3ccoc3)[C@H]2C1	49*	6	.	64*	.	.
O=C(O)/C(=C\c1ccc(Cl)c([N+](=O)[O-])c1)c1ccc(S(=O)(=O)N2CCCC2)s1	2	.	-2	.	11	7
COc1cc(-c2c(C#N)c(N)nc3[nH]c(=S)[nH]c(=O)c23)ccc1O	-1	6	-11	-2	23*	6
O=C(CSc1ccc(Cl)cc1)Nc1ccccc1	.	.	-7	.	.	.
O=C1c2ccc3c4c(ccc(c24)C(=O)N1c1ccc(O)cc1)C(=O)N(c1ccc(O)cc1)C3=O	-3	1	5	6	3	56*
COCCN=c1scc(-c2ccco2)n1N=Cc1ccc(O)c(O)c1O	.	.	.	.	6	.
COC(=O)N/N=C\c1c(C)[nH]n(-c2ccccc2)c1=O	-13	-3	12	0	.	-4
CCCCOC(=O)/C=C\C(=O)OCCCC	5	5	1	6	5	-2
Cc1sc2nc(C)n(N=CN(C)C)c(=O)c2c1C	.	.	.	.	-2	.
O=C(COC(=O)c1ccc([N+](=O)[O-])s1)Nc1ncc(C(F)(F)F)cc1Cl	-12	34*	19	26	16	-5
O=C(NN=Cc1ccc(Br)s1)c1ccc([N+](=O)[O-])cc1	.	.	.	.	6	.
CN(C)c1ccc(C(=O)c2ccccc2C(=O)O)c(O)c1	-5	8	0	-1	23*	-3
CCCC(=O)Nc1cc2c3c(c1)C(C)C(=O)N3CCC2 (centres undefined)	-2	2	-11	12	5	-5
Fc1ccc(C=NNc2cc(N3CCOCC3)ncn2)cc1	.	.	.	.	1	.
O=C(NN=Cc1cccc([N+](=O)[O-])c1)C1CC(=O)N(c2ccc(Cl)cc2)C1 (centres undefined)	.	.	.	.	-4	.
Cn1nc([N+](=O)[O-])nc1Sc1nnc(-c2ccccc2)o1	9	63*	0	3	4	-1
COc1cc(CN2CCC(C(=O)N3CCN(c4ccccc4F)CC3)CC2)cc(OC)c1O	-3	1	-3	8	1	-1
Cc1ccc2cc(C=NNC(=O)[C@H]3C[C@@H]3c3ccccc3)c(Cl)nc2c1	.	.	.	.	-47	.
CC(=NNC(=O)CNc1ccc(Cl)cc1C)c1ccc(C)cc1	.	.	.	.	34*	.
CC(C)(C)c1cc(C(=O)NN=Cc2ccc(F)cc2)n(-c2ccccc2)n1	.	.	.	.	1	.
COc1ccccc1C=NNC(=O)c1ccc(-c2ccccc2)cc1	.	.	.	.	6	.
COc1ccc2nc(NC(=O)CN3C(=O)NC4(CCCCC4)C3=O)sc2c1	-2	-1	5	4	0	-4
CN(C1=C(NC(=O)c2ccc(Cl)cc2)C(=O)c2ccccc2C1=O)c1ccccc1	-1	-1	-1	43*	1	12
COc1ccc(Cl)cc1NC(=S)NNC(=O)CC(C)C	1	27*	3	0	0	-6
SMILES	PAD4 inh	Fh CTSL1 inh	TDP2 absorb	GSTO1 counter	UCH37 inh	HKDC1 inhibitor
O=C(CN1C(=O)S/C(=C\c2cccs2)C1=O)Nc1ccc(O)c(C(=O)O)c1	-2	4	-2	25	21*	3
O=C(CN1C(=O)S/C(=C\c2cccs2)C1=O)Nc1ccc(C(=O)O)c(O)c1	7	6	-12	12	13	0
CC(=O)Nc1ccc(NS(=O)(=O)c2cccc3nonc23)cc1	-5	17*	-7	6	5	-3
Cc1nc(SCc2ccc(O)c([N+](=O)[O-])c2)c([N+](=O)[O-])[nH]1	-3	5	-18	20	20*	-6
Cc1ccc(NCN2C(=O)C3C4C=CC(C4)C3C2=O)cc1 (centres undefined)	0	1	8	3	-1	-2
O=C(NN=Cc1cc([N+](=O)[O-])c(N2CCOCC2)cc1N1CCOCC1)c1cccnc1	.	.	.	.	23*	.
C1CCN(c2nc3nonc3nc2N2CCCCC2)CC1	-1	-1	.	11	10	1
COc1ccc(NC(=O)C2Cc3ccccc3OC2=NO)cc1 (centres undefined)	.	.	.	.	-2	.
CC(=NO)c1cc(Cl)ccc1O	.	.	.	.	5	.
C/C(=N\NC(N)=S)C1(C)CC2(CC(C)(C)OC2=O)C(=O)O1 (centres undefined)	0	19*	5	4	.	-3
Oc1oc(-c2ccc(Br)cc2)nc1/C=N/c1ccccn1	-6	23*	1	4	.	-13
CCc1nnc(NC(=O)CSc2ccc(-c3ccco3)nn2)s1	1	-1	4	36*	4	-6
CCOC(=O)C(C(=O)OCC)N(C#N)c1nc(N(C)C)nc(N(C)C)n1	0	65*	18	-2	3	-9
O=C(NN=Cc1ccncc1)C1CC1(c1ccccc1)c1ccccc1 (centres undefined)	.	.	.	.	6	.
CC(=O)N1CCc2cc(S(=O)(=O)CCC(=O)NCc3ccc4c(c3)OCO4)ccc21	5	18*	4	3	0	2
CN(C)/C=C/C(=O)c1ccc(-n2cccc2)cc1	-1	-2	-9	-4	22*	-9
COC(=O)c1cccc2nc3c(C(C)O)cccc3nc12 (centres undefined)	-6	87*	-15	7	7	-1
Cc1cc(C)cc(N2C(=O)CC(Sc3ccccc3C(=O)O)C2=O)c1 (centres undefined)	5	2	5	6	3	-3
CCOc1ccc(C=NOCC(=O)NC(c2ccccc2)c2ccccc2)cc1	.	.	.	.	4	.
Cc1cc(C=NNC(=O)COc2cccc3cccnc23)c(C)n1-c1ccc(O)cc1	.	.	.	.	1	.
Nc1nc(-c2ccc(Br)cc2)cs1	1	1	-4	16	2	3
CCOC(=O)C(C(=O)NCC1CCCO1)C1CCCCC1 (centres undefined)	-8	17*	-13	8	4	1
CC1(OC(=O)C2CCCC2)C(=O)C=C2C=C(c3ccsc3)N(Cc3ccccc3)C=C2C1=O (centres undefined)	-9	-1	-3	12	-1	28
O=C(O)c1ccc(CSc2nnc(COc3ccc(Cl)cc3Cl)o2)cc1	2	40*	-4	-3	3	-1
Cc1ccc2[nH]c3c(c2c1)CCCC3C(N)=O (centres undefined)	-5	12	-7	-4	3	11
CCCn1c(=N)n(CC(=O)c2ccc([N+](=O)[O-])cc2)c2ccccc21	-1	18*	-14	11	4	3
Cc1ccc(-n2nc3c(N4CCC(C(=O)N5CCCCCC5)CC4)nnc(C)c3c2C)cc1	-2	1	.	7	-18	-4
